From ChEMBL document CHEMBL3286182, “4-aminoquinolone piperidine amides: noncovalent inhibitors of DprE1 with long residence time and potent antimycobacterial activity” (J Med Chem, 2014)
Values after ≈ are worked out from the molar mass of the structure shown. Active and inactive are the calls of the source. No cut-off for these calls is given here.

Legend:
[1] = system: Mycobacterium tuberculosis; experiment: Antimycobacterial activity against Mycobacterium tuberculosis H37Rv infected in human THP1 cells after 7 days; format: functional, organism-based; details: THP-1
[2] = Solubility of the compound in 0.1 M phosphate buffer at pH 7.4 after 24 hrs by UV and MS analysis; format: physicochemical
[3] = system: Mycolicibacterium smegmatis; experiment: Antimicrobial activity against Mycobacterium smegmatis mc2155 at 100 uM; format: functional, organism-based; details: str. MC2 155
Escherichia coli [4] = experiment: Antimicrobial activity against Escherichia coli ARC524 at 100 uM; format: functional, organism-based
Procedure, shortened: (§1)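 Nonmycobacterial panel of Candida albicans, Gram-negative and Gram-positive pathogens.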

Pseudomonas aeruginosa [5] = experiment: Antimicrobial activity against Pseudomonas aeruginosa ARC545 at 100 uM; format: functional, organism-based; procedure, shortened: as §1
[6] = Permeability of the compound from apical to basolateral side in human Caco2 cells; format: ADME, cell-based; details: Caco-2, read-out: permeability
[7] = system: Mycolicibacterium smegmatis; experiment: Time dependent inhibition of Mycobacterium smegmatis recombinant DprE1 using farnesylphosphoryl-beta-D-ribofuranose as substrate assessed as conversion of amplex red to resorufin at 4.6 to 3333 nM
Procedure, shortened: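 Coupled fluorescence assay at 25 °C with 75 nM recombinant Msm DprE1 (wild type or Y321H) in 50 mM glycylglycine pH 8.5, 200 mM potassium glutamate, 10 μM FAD, 0.002% Brij-35, 2% DMSO. Enzyme preincubated 30 min, then started with 300 μM FPR, HRP and 50 μM Amplex Red. Progress curves followed over 0−40 min, with background subtracted.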

[8] = system: Mycobacterium tuberculosis; experiment: Antimycobacterial activity against Mycobacterium tuberculosis H37Rv under hypoxic condition after 6 days by resazurin assay; format: functional; details: 144 h
Cytochrome P450 2C9 = Cytochrome P450 2C9 (Homo sapiens, UniProt P11712); experiment: Inhibition of CYP2C9 (unknown origin); format: ADME
Chain of Cytochrome P450 2C9 (P11712 whole entry, canonical isoform): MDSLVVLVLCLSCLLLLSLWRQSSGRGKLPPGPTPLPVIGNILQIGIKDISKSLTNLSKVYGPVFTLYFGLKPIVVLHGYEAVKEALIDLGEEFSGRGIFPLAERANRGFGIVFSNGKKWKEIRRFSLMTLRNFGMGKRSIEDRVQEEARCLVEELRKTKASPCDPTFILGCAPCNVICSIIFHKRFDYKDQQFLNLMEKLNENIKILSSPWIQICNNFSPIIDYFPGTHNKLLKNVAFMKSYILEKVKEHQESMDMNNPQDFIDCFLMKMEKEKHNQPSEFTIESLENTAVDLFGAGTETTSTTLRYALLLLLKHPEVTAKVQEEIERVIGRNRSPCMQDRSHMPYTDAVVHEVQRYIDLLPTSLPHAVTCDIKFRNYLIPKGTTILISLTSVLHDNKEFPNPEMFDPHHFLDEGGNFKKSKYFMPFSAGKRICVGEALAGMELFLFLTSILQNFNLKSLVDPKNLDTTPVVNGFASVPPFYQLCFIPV
Procedure, shortened: (§2)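 CYP inhibition IC50 measured on isoforms CYP3A4, CYP2D6, CYP2C9, CYP2C19 and CYP1A2.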

[9] = system: Mycobacterium tuberculosis; experiment: Antimycobacterial activity against Mycobacterium tuberculosis expressing GFP assessed as change bacterial morphology at 30 uM after 5 to 7 days; format: functional, organism-based
Procedure, shortened: (§3)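 GFP-expressing Mtb was grown several days in a microfluidic device with 7H9 flow medium. Compound at 30 μM was then flowed in from t = 118 h to t = 284 h, then washed out. Phase and GFP time-lapse images were taken at 1 h intervals to follow growth rate, morphology and lysis of single cells and microcolonies.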

[10] = system: Mycobacterium tuberculosis; experiment: Antimycobacterial activity against Mycobacterium tuberculosis over expressing TopA after 5 days by standard microdilution method; format: functional; details: 120 h
[11] = Permeability of the compound from basolateral to apical side in human Caco2 cells; format: ADME, cell-based; details: Caco-2, read-out: permeability
[12] = system: Mycobacterium tuberculosis; experiment: Antimycobacterial activity against Mycobacterium tuberculosis expressing GFP assessed as bacterial lysis at 30 uM after 5 to 7 days measured after drug washout; format: functional, organism-based; procedure, shortened: as §3
Cytochrome P450 3A4 = Cytochrome P450 3A4 (Homo sapiens, UniProt P08684); experiment: Inhibition of CYP3A4 (unknown origin); format: ADME; procedure, shortened: as §2
Chain of Cytochrome P450 3A4 (P08684 whole entry): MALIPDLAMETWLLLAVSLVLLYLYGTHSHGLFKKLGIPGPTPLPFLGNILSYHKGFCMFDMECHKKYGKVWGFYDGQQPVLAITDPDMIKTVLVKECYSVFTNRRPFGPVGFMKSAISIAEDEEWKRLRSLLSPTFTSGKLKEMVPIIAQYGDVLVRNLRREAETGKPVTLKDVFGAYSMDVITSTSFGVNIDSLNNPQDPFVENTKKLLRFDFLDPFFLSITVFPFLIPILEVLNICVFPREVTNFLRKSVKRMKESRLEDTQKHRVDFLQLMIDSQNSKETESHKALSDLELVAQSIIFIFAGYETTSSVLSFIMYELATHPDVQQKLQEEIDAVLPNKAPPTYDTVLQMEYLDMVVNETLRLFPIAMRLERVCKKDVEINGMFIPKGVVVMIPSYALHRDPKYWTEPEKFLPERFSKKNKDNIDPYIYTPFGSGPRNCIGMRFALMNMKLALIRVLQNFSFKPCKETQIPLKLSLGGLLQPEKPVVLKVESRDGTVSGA

Pseudomonas aeruginosa [13] = experiment: Antimicrobial activity against Pseudomonas aeruginosa ARC546 at 100 uM; format: functional, organism-based; procedure, shortened: as §1
[14] = system: Mycobacterium tuberculosis; experiment: Antimycobacterial activity against Mycobacterium tuberculosis expressing GFP assessed as reduction of bacterial growth rate at 30 uM after 5 to 7 days; format: functional, organism-based; procedure, shortened: as §3
[15] = system: Mycolicibacterium smegmatis; experiment: Antimicrobial activity against Mycobacterium smegmatis ATCC 607 at 100 uM; format: functional, organism-based
[16] = Cytotoxicity against human A549 cells after 72 hrs by resazurin based fluorescence assay; format: cell-based; details: read-out: MIC
Procedure, shortened: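 Cytotoxicity read as MMIC, the MIC on the A549 cell line.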

[17] = system: Mycolicibacterium smegmatis; experiment: Binding affinity to Mycobacterium smegmatis recombinant DprE1 assessed as half life
Procedure, shortened: (§4)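 Progress curves (fluorescence vs time) recorded at several inhibitor concentrations with 75 nM Msm DprE1 in the FAD/HRP/Amplex Red coupled assay, pH 8.5, 25 °C. A single-step reversible slow-binding model was fitted globally, with vs and vi fitted per concentration and koff and Kiapp shared. Half-life and residence time were derived from koff.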

Cytochrome P450 2D6 = Cytochrome P450 2D6 (Homo sapiens, UniProt P10635); experiment: Inhibition of CYP2D6 (unknown origin); format: ADME; procedure, shortened: as §2
Chain of Cytochrome P450 2D6 (P10635 whole entry): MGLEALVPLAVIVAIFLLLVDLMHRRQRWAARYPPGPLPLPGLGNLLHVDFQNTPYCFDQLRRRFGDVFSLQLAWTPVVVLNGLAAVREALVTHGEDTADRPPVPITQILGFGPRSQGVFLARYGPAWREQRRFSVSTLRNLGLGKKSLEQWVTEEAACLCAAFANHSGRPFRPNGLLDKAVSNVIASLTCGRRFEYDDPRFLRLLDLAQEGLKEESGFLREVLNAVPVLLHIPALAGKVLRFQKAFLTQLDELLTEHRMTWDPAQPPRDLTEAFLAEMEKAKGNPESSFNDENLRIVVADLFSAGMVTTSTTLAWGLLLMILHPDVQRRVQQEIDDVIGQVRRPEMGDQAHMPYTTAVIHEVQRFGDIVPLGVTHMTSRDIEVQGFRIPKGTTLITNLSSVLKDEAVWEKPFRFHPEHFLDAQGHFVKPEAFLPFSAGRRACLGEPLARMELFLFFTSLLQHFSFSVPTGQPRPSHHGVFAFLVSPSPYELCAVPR

[18] = system: Mycobacterium tuberculosis; experiment: Antimycobacterial activity against Mycobacterium tuberculosis over expressing InhA after 5 days by standard microdilution method; format: functional; details: 120 h
Haemophilus influenzae [19] = experiment: Antimicrobial activity against Haemophilus influenzae ARC446 at 100 uM; format: functional, organism-based; procedure, shortened: as §1
[20] = system: Mycobacterium tuberculosis; experiment: Antimycobacterial activity against Mycobacterium tuberculosis H37Rv at >MIC after 21 to 28 days; format: functional
Cytochrome P450 1A2 = molecular target: T1, Cytochrome P450 1A2 (Homo sapiens, UniProt P05177); experiment: Inhibition of CYP1A2 (unknown origin); format: ADME; procedure, shortened: as §2
T1 sequence (P05177 whole entry): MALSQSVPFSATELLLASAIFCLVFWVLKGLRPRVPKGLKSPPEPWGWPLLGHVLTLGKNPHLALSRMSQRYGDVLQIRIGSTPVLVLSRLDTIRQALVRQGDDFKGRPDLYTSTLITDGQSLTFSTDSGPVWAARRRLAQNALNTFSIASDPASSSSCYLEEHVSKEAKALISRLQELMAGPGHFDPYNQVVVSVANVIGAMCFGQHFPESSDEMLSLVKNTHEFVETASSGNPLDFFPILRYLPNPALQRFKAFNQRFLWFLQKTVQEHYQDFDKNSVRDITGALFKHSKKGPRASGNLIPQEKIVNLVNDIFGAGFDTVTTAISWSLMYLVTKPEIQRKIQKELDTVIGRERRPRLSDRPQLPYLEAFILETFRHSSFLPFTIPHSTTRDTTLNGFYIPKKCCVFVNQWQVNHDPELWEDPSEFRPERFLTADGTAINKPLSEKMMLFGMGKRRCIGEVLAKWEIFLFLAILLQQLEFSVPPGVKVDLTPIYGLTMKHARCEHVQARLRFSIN

[21] = system: Mycobacterium tuberculosis; experiment: Antimycobacterial activity against Mycobacterium tuberculosis over expressing DprE1 after 5 days by standard microdilution method; format: functional; details: 120 h
Candida albicans = experiment: Antimicrobial activity against Candida albicans ARC527 at 100 uM; format: functional, organism-based; procedure, shortened: as §1
Streptococcus pneumoniae = experiment: Antimicrobial activity against Streptococcus pneumoniae ARC548 at 100 uM; format: functional, organism-based; procedure, shortened: as §1
[22] = system: Mycolicibacterium smegmatis; experiment: Binding affinity to Mycobacterium smegmatis recombinant DprE1 assessed as residence time; procedure, shortened: as §4
[23] = system: Mycobacterium tuberculosis; experiment: Antimycobacterial activity against Mycobacterium tuberculosis over expressing PimA after 5 days by standard microdilution method; format: functional; details: 120 h
[24] = Octanol-water partition coefficient, log D of the compound by shake-flask method; format: physicochemical
[25] = Intrinsic clearance in human liver microsomes at 1 uM up to 30 mins by LC-MS/MS analysis; format: ADME; details: read-out: CLH
Klebsiella pneumoniae = experiment: Antimicrobial activity against Klebsiella pneumoniae ARC1865 at 100 uM; format: functional, organism-based; procedure, shortened: as §1
[26] = Intrinsic clearance in rat cryopreserved hepatocytes assessed per 10^6 cells at 1 uM up to 120 mins by LC-MS/MS analysis; format: ADME, cell-based, Hepatocyte; details: read-out: CLH
[27] = Fraction unbound in human plasma at 20 uM after 18 hrs by equilibrium dialysis method; format: ADME, cell-free
Haemophilus influenzae [28] = experiment: Antimicrobial activity against Haemophilus influenzae ARC158 at 100 uM; format: functional, organism-based; procedure, shortened: as §1
[29] = Inhibition of Mycobacterium smegmatis DprE1 Y321H mutant using farnesylphosphoryl-beta-D-ribofuranose as substrate assessed as conversion of amplex red to resorufin after 30 mins; set-up: species or system Mycolicibacterium smegmatis
Procedure, shortened: (§5)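 Recombinant M. smegmatis DprE1 (thioredoxin-6His fusion), wild type or Y321H, 75 nM. Enzyme was preincubated 30 min in FAD assay mix: 50 mM glycylglycine pH 8.5, 200 mM potassium glutamate, 10 μM FAD, 0.002% Brij-35, 2% DMSO. Reaction was started with 300 μM farnesylphosphoryl-β-D-ribofuranose, 0.01 mg/mL HRP and 50 μM amplex red at 25 °C.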

Cytochrome P450 2C19 = Cytochrome P450 2C19 (Homo sapiens, UniProt P33261); experiment: Inhibition of CYP2C19 (unknown origin); format: ADME; procedure, shortened: as §2
Chain of Cytochrome P450 2C19 (P33261 whole entry): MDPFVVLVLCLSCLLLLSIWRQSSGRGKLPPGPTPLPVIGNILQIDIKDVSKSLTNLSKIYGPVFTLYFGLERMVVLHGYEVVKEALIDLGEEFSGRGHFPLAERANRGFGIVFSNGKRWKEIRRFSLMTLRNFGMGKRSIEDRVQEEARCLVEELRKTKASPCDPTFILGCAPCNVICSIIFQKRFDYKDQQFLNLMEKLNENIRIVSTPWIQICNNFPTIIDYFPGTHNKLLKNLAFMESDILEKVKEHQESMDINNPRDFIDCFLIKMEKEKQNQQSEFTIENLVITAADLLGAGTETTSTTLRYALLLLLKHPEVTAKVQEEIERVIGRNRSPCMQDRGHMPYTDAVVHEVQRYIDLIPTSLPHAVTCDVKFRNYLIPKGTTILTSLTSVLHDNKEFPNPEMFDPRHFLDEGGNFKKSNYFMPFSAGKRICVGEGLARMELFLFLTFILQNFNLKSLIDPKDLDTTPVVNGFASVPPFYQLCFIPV

[30] = system: Mycolicibacterium smegmatis; experiment: Ratio of IC50 for Mycobacterium smegmatis DprE1 Y321H mutant to IC50 for Mycobacterium smegmatis recombinant wild type DprE1; procedure, shortened: as §5
[31] = Inhibition of Mycobacterium smegmatis recombinant DprE1 using farnesylphosphoryl-beta-D-ribofuranose as substrate assessed as conversion of amplex red to resorufin after 30 mins; set-up: species or system Mycolicibacterium smegmatis
Procedure, shortened: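 Msm DprE1 (thioredoxin-6His fusion of Msm Rv3790) at 75 nM, preincubated 30 min with 10 μM FAD. Buffer: 50 mM glycylglycine pH 8.5, 200 mM potassium glutamate, 0.002% Brij-35, 2% DMSO, 25 °C. Started with 300 μM farnesylphosphoryl-β-D-ribofuranose, 0.01 mg/mL HRP and 50 μM Amplex Red.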

[32] = system: Mycobacterium tuberculosis; experiment: Antimycobacterial activity against Mycobacterium tuberculosis H37Rv after 5 days by standard microdilution method; format: functional; details: 120 h
Staphylococcus aureus = experiment: Antimicrobial activity against Staphylococcus aureus ARC517 at 100 uM; format: functional, organism-based; procedure, shortened: as §1
[33] = system: Mycolicibacterium smegmatis; experiment: Binding affinity to Mycobacterium smegmatis recombinant DprE1 assessed as dissociation constant; procedure, shortened: as §4
Escherichia coli [34] = experiment: Antimicrobial activity against Escherichia coli ARC523 at 100 uM; format: functional, organism-based; procedure, shortened: as §1

With Cn1ncc(C(=O)N2CCC(Nc3cc(=O)[nH]c4ccc(F)cc34)CC2)c1Cl the Activity [1] was “Active”, the solubility at 24 h [2] was 105 µM (≈ 42.4 µg/mL) and the Activity [3] was “inactive”. For the same molecule, the Activity (Escherichia coli [4]) was “inactive”, the Activity (Pseudomonas aeruginosa [5]) was “inactive” and the Papp A→B [6] was 6 nm/s. For the same molecule, the inhibition [7] was “Active”, the IC80 [8] was greater than 100 µM and the INH (Cytochrome P450 2C9) was greater than 30 µM. The Activity [9] was “Active”, the MIC [10] was 0.8 µM (≈ 0.323 µg/mL) and the Papp B→A [11] was 130 nm/s. The Activity [12] was “Active”, the INH (Cytochrome P450 3A4) was greater than 30 µM and the Activity (Pseudomonas aeruginosa [13]) was “inactive”. The Activity [14] was “Active”, the Activity [15] was “inactive” and the MCC at 72 h [16] was greater than 200 µM. The T1/2 [17] was 1.38 h, the INH (Cytochrome P450 2D6) was greater than 30 µM and the MIC [18] was 1.6 µM (≈ 0.646 µg/mL). The Activity (Haemophilus influenzae [19]) was “inactive”, the MBC [20] was 3.1 µM (≈ 1.25 µg/mL) and the INH (Cytochrome P450 1A2) was greater than 30 µM. The MIC [21] was 100 µM (≈ 40.4 µg/mL), the Activity (Candida albicans) was “inactive” and the Activity (Streptococcus pneumoniae) was “inactive”. It also gave a TIME [22] of 1.98 h, an MIC [23] of 1.6 µM (≈ 0.646 µg/mL) and a logD [24] of 2. The microsomal CLint at 1 µM [25] was less than 4.8 µL/min/mg, the Activity (Klebsiella pneumoniae) was “inactive” and the hepatocyte CLint at 1 µM [26] was 5.6 µL/min/1e6 cells. The fraction unbound at 18 h, 20 µM [27] was 0.4, the Activity (Haemophilus influenzae [28]) was “inactive” and the IC50 [29] was 9.47 µM. It also gave an INH (Cytochrome P450 2C19) greater than 30 µM, a fold change (FC) [30] of 111 and an IC50 [31] of 0.005 µM. For the same molecule, the MIC [32] was 1.56 µM (≈ 0.63 µg/mL), the Activity (Staphylococcus aureus) was “inactive” and the Kdiss [33] was 0.00012 s⁻¹. The Activity (Escherichia coli [34]) was “inactive”.
